Each structure is given as a SMILES string. In brackets after ≈: the same amount, converted by molar mass. Activity calls are given as the source filed them. The rule behind the calls is not given here.

Experiment [1] has as its system Escherichia coli. Put plainly: Antibacterial activity against 5 x 10^5 CFU/ml CMY-2 producing Escherichia coli MC4100 harboring plasmid AC-cmy2 by microdilution method. It is filed as functional. An outline of the steps: (§1)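 Broth microdilution MIC in Mueller-Hinton broth with an inoculum of 5 × 10^5 CFU/ml. Isogenic E. coli MC4100 strains (vector control or carrying CMY-2 or CMY-30) were tested in parallel.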

Experiment [2] has as its system Escherichia coli. Put plainly: Antibacterial activity against 5 x 10^5 CFU/ml CMY-30 producing Escherichia coli MC4100 harboring plasmid AC-cmy30 by microdilution method. It counts as functional. An outline of the steps:
as §1

Experiment [3] can be described thus: Inhibition of Escherichia coli MC4100 Beta-Lactamase CMY-30 using cephalothin as reporter substrate.
Experiment [4] in a line: (§2) Inhibition of Escherichia coli MC4100 Beta-Lactamase CMY-2 using cephalothin as reporter substrate.
The test system of experiment [5] is Escherichia coli. The experiment in a line: Antibacterial activity against 5 x 10^5 CFU/ml Escherichia coli MC4100 harboring plasmid ACYC184 by microdilution method. It counts as functional. In short, it runs like this:
as §1

Experiment [6] concerns Escherichia coli. Put plainly: Antibacterial activity against 5 x 10^5 CFU/ml CMY-2 producing Escherichia coli MC4100 harboring plasmid AC-cmy2 by microdilution method in presence of 2 ug/ml clavulanic acid. It is filed as functional. In short, it runs like this: (§3)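 Broth microdilution MIC in Mueller-Hinton broth with an inoculum of 5 × 10^5 CFU/ml. Clavulanic acid was held at a fixed 2 μg/ml. Isogenic E. coli MC4100 strains (vector control or carrying CMY-2 or CMY-30) were tested in parallel.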

The subject of experiment [7] is Escherichia coli. The experiment in a line: Antibacterial activity against 5 x 10^5 CFU/ml CMY-30 producing Escherichia coli MC4100 harboring plasmid AC-cmy30 by microdilution method in presence of 2 ug/ml clavulanic acid. It is filed as functional. In short, it runs like this:
as §3

Experiment [8] concerns Escherichia coli. Put plainly: Antibacterial activity against 5 x 10^5 CFU/ml Escherichia coli MC4100 harboring plasmid ACYC184 by microdilution method in presence of 2 ug/ml clavulanic acid. It counts as functional. In short, it runs like this:
as §3

The subject of experiment [9] is Escherichia coli. The experiment in a line: Inhibition of Escherichia coli DH5alpha beta-lactamase CMY-2 assessed as aztreonam hydrolysis. In short, it runs like this: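 Agar bioassay on MH agar seeded with E. coli DH5α indicator (10^5 CFU/ml), with 30 μg aztreonam disks. Purified cephalosporinase (700 ng in 10 μl phosphate buffer) was applied near each disk. Plates were incubated 18 h at 35°C and read for distortion of the inhibition zone against control disks.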

The subject of experiment [10] is Escherichia coli. Put plainly: Ratio of Kcat to Km for Escherichia coli MC4100 Beta-Lactamase CMY-2. An outline of the steps:
(§4)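 CMY-2 purified from E. coli MC4100 carrying high-copy plasmid pB-cmy2. Cells in 20 mM Tris pH 7.4 sonicated, then Q- and S-Sepharose ion exchange, >95% pure by SDS-PAGE. Kinetic constants are means of four independent measurements. For some β-lactams Km was determined as Ki with cephalothin as reporter substrate.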

In experiment [11] the test system is Escherichia coli. The experiment in a line: Ratio of Kcat to Km for Escherichia coli MC4100 Beta-Lactamase CMY-30 harboring Val211?Gly211 mutation. An outline of the steps:
(§5)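 Enzyme source was E. coli MC4100 carrying high-copy plasmids pB-cmy30 or pB-cmy2. Enzyme was released by sonication in 20 mM Tris, pH 7.4, then purified by Q- and S-Sepharose ion exchange to >95% purity by SDS-PAGE. Values are means of four independent measurements. For some β-lactams, Km was obtained as Ki using cephalothin as reporter substrate.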

For experiment [12], the system named is Escherichia coli. Put plainly: Activity of Escherichia coli MC4100 Beta-Lactamase CMY-2. In short, it runs like this: as §4
Experiment [13] relates to Escherichia coli. Put plainly: Activity of Escherichia coli MC4100 Beta-Lactamase CMY-30 harboring Val211?Gly211 mutation. An outline of the steps: as §5
Experiment [14] has as its system Escherichia coli. The description is as §2.
Experiment [15] concerns Escherichia coli. The experiment in a line: Antibacterial activity against 5 x 10^5 CFU/ml CMY-30 producing Escherichia coli MC4100 harboring plasmid AC-cmy30 by microdilution method in presence of 4 ug/ml Tazobactam. It is filed as functional. An outline of the steps:
(§6)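 Broth microdilution MICs in Mueller-Hinton broth, inoculum 5 × 10^5 CFU/ml. Isogenic E. coli MC4100 strains carrying CMY-30, CMY-2 or no CMY gene were tested in parallel. Tazobactam was held at a fixed 4 μg/ml.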

Experiment [16] has as its system Escherichia coli. The experiment in a line: Antibacterial activity against 5 x 10^5 CFU/ml Escherichia coli MC4100 harboring plasmid ACYC184 by microdilution method in presence of 4 ug/ml Tazobactam. It is filed as functional. In short, it runs like this:
as §6

The test system of experiment [17] is Escherichia coli. The experiment in a line: Antibacterial activity against 5 x 10^5 CFU/ml CMY-2 producing Escherichia coli MC4100 harboring plasmid AC-cmy2 by microdilution method in presence of 4 ug/ml Tazobactam. It is filed as functional. In short, it runs like this:
as §6

Turning to `CO/N=C(\C(=O)N[C@@H]1C(=O)N2C(C(=O)[O-])=C(C[N+]3(C)CCCC3)CS[C@H]12)c1csc(N)n1`, the MIC in experiment [1] and in experiment [2] was 0.25 µg/mL (≈ 0.52 µM) throughout.
As for `C[C@]1(/C=C\C#N)[C@H](C(=O)O)N2C(=O)C[C@H]2S1(=O)=O`, the results for the Ki in [3] and in experiment [4] were 200 nM and 100 nM, respectively.
Turning to `CC1(C)S[C@@H]2[C@H](NC(=O)[C@H](N)c3ccc(O)cc3)C(=O)N2[C@H]1C(=O)O` [AMOXICILLIN], the minimal inhibitory concentration (MIC) in experiment [5] was 4 µg/mL (≈ 10.9 µM); in [6], over 512 µg/mL; in experiment [1] it was over 512 µg/mL; in experiment [7], over 512 µg/mL; in experiment [2], over 512 µg/mL; in experiment [8] it was 4 µg/mL.
For `C[C@H]1[C@H](NC(=O)/C(=N\OC(C)(C)C(=O)O)c2csc(N)n2)C(=O)N1S(=O)(=O)O` [AZTREONAM], the result in [9] was Active. The Ki in experiment [3] was found to be 17 nM; in experiment [4] it was 2.1 nM. The MIC in experiment [1] stood at 16 µg/mL (≈ 36.7 µM); in [2] it was 128 µg/mL (≈ 294 µM).
Turning to `N[C@@H](C(=O)N[C@@H]1C(=O)N2C(C(=O)O)=C(Cl)CS[C@H]12)c1ccccc1` [CEFACLOR ANHYDROUS], the results for the MIC in experiment [5], in [1] and in experiment [2] were 2 µg/mL (≈ 5.44 µM), over 512 µg/mL and over 512 µg/mL, respectively.
For the compound `CO/N=C(\C(=O)N[C@@H]1C(=O)N2C(C(=O)O)=C(COC(C)=O)CS[C@H]12)c1csc(N)n1` [CEFOTAXIME], the values for the kcat/Km in experiment [10] and in [11] were under 2e+06 M⁻¹ s⁻¹ and 5.7e+06 M⁻¹ s⁻¹, respectively. For the same compound, the results for the inhibition constant Ki in [3] and in experiment [4] were 300 nM and 5 nM, respectively. Also, the MIC in [5] was found to be 0.12 µg/mL (≈ 0.263 µM); in experiment [1], 16 µg/mL (≈ 35.1 µM); in experiment [2], 256 µg/mL (≈ 562 µM). Further, the kcat was under 0.01 s⁻¹ in experiment [12] and 1.7 s⁻¹ in experiment [13].
As to `CO[C@@]1(NC(=O)Cc2cccs2)C(=O)N2C(C(=O)O)=C(COC(N)=O)CS[C@@H]21` [CEFOXITIN], the figures for the kcat/Km in experiment [10] and in experiment [11] were 2.3e+06 M⁻¹ s⁻¹ and 1.6e+06 M⁻¹ s⁻¹, respectively. Moreover, the figures for the Ki in [3] and in experiment [4] were 170 nM and 150 nM, respectively. For the same compound, the results for the MIC in experiment [5], in experiment [1] and in [2] were 2 µg/mL (≈ 4.68 µM), over 512 µg/mL and over 512 µg/mL, respectively. Besides, the kcat came to 0.35 s⁻¹ in experiment [12] and 0.28 s⁻¹ in experiment [13].
Regarding `CC(C)(O/N=C(\C(=O)N[C@@H]1C(=O)N2C(C(=O)[O-])=C(C[n+]3ccccc3)CS[C@H]12)c1csc(N)n1)C(=O)O` [CEFTAZIDIME], the kcat/Km in [10] turned out to be 500000 M⁻¹ s⁻¹; in experiment [11], 2.9e+06 M⁻¹ s⁻¹. Moreover, the Ki is 140 nM in experiment [3] and 20 nM in experiment [4]. The MIC in experiment [5] is 0.25 µg/mL (≈ 0.457 µM); in experiment [1], 128 µg/mL (≈ 234 µM); in [2], over 512 µg/mL. Further, the kcat stood at 0.01 s⁻¹ in experiment [12] and 0.4 s⁻¹ in experiment [13].
`CO/N=C(\C(=O)N[C@@H]1C(=O)N2C(C(=O)O)=C(COC(N)=O)CS[C@H]12)c1ccco1` [CEFUROXIME]: the values for the MIC in experiment [5], in [1] and in experiment [2] were 2 µg/mL (≈ 4.71 µM), over 512 µg/mL and over 512 µg/mL, respectively.
With `CC(=O)OCC1=C(C(=O)O)N2C(=O)[C@@H](NC(=O)Cc3cccs3)[C@H]2SC1` [CEPHALOTHIN], the kcat/Km in experiment [10] came out at 1.6e+07 M⁻¹ s⁻¹; in experiment [11], 1e+07 M⁻¹ s⁻¹. Besides, the MIC in experiment [5] is 2 µg/mL (≈ 5.04 µM); in experiment [1] it was over 512 µg/mL; in experiment [2], over 512 µg/mL. In addition, the Km in [12] is 17 µM; in experiment [13] it was 26 µM. Besides, the kcat in experiment [12] was determined as 267 s⁻¹; in experiment [13], 256 s⁻¹.
Consider `Cc1onc(-c2ccccc2Cl)c1C(=O)N[C@@H]1C(=O)N2[C@@H]1SC(C)(C)[C@@H]2C(=O)O` [CLOXACILLIN], for which the Ki in experiment [3] is 2.3 nM; in [4], 0.2 nM.
On to `CC1(C)S[C@@H]2[C@H](NC(=O)Cc3ccccc3)C(=O)N2[C@H]1C(=O)O` [PENICILLIN G], for which the kcat/Km in experiment [10] was determined as 4e+07 M⁻¹ s⁻¹; in [11] it was 3.8e+07 M⁻¹ s⁻¹. In addition, in experiment [3], the affinity corresponds to a Ki of 600 nM. The kcat in [12] turned out to be 24 s⁻¹; in [13], 23 s⁻¹. The Michaelis-Menten constant (Km) in experiment [14] came to 0.6 µM.
For `CCN1CCN(C(=O)N[C@@H](C(=O)N[C@@H]2C(=O)N3[C@@H]2SC(C)(C)[C@@H]3C(=O)O)c2ccccc2)C(=O)C1=O` [PIPERACILLIN], the MIC in experiment [5] stood at 0.5 µg/mL (≈ 0.966 µM); in experiment [15] it was 16 µg/mL; in experiment [1], 128 µg/mL (≈ 247 µM); in [16], 0.5 µg/mL; in [2], 64 µg/mL (≈ 124 µM); in [17], 16 µg/mL.
On to `C[C@]1(Cn2ccnn2)[C@H](C(=O)O)N2C(=O)C[C@H]2S1(=O)=O` [TAZOBACTAM], for which the values for the Ki in experiment [3] and in experiment [4] were over 1000 nM and 800 nM, respectively.
On to `CC1(C)S[C@@H]2[C@H](NC(=O)[C@H](C(=O)O)c3ccsc3)C(=O)N2[C@H]1C(=O)O` [TICARCILLIN], for which the minimal inhibitory concentration (MIC) is 2 µg/mL (≈ 5.2 µM) in experiment [5]; over 512 µg/mL in experiment [6]; over 512 µg/mL in experiment [1]; over 512 µg/mL in [7]; over 512 µg/mL in [2]; 1 µg/mL in experiment [8].
